ChEMBL document CHEMBL4665656, “Toxicity, bioactivity, release of HS in vivo and pharmaco-kinetics of HS-donors with thiophosphamide structure” (Eur J Med Chem, 2019)
Calls of active or inactive are those of the source. The rule behind the calls is not given here.

Experiments:
[1] = Induction of H2S generation assessed as half life at 150 uM incubated at 22 degC and pH 8 by fluorescence spectrophotometry; assay type: functional
In short: (§1)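 Donor at 150 µM final, mixed with 200 µM sulfonyl-azide fluorescent probe in buffer/acetonitrile (1:9) at set pH. Cuvette held in a water bath at 22 °C or 37 °C, with fluorescence read three times at intervals. H2S was quantified from a Na2S standard curve (0–200 µM, probe 200 µM).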

A549 = assay: Cytotoxicity in human A549 cells assessed as growth inhibition incubated for 24 hrs by MTT assay; assay type: functional, cell-based; conditions: A549, 24 h
In short: (§2)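 Cells were grown in RPMI 1640 with 10% FBS at 37 °C and 10% CO2, seeded at 6×10^3 cells/well. Exposure was 24 h, with viability by MTT, in triplicate cultures. IC50 was reported as mean ± SD.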

[2] = Induction of H2S generation assessed as Cmax at 150 uM incubated at 37 degC and pH 5 by fluorescence spectrophotometry; assay type: functional; in short: as §1
[3] = Toxicity in Wistar rat assessed as effect on WBC level at 0.01 mmol/kg, ip, administered daily for 14 days (reference value: 5.82 10^9/L); conditions: in vivo, 336 h, time 14 day
H9c2 [4] = assay: Cardioprotective activity against H2O2- induced toxicity in rat H9c2 cells assessed as effect on cell morphology at 50 uM incubated for 8 hrs co-treated with 50 uM H2O2 measured after 24 hrs […]; assay type: functional, cell-based
In short: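 H9c2 cells in 24-well plates treated with H2O2 (50, 200 or 400 µM) for 8 h plus compound 50 µM, 24 h total. Cells were stained with Giemsa for 30 min and morphology examined by microscopy.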

[5] = Induction of H2S generation assessed as half life at 150 uM incubated at 37 degC and pH 5 by fluorescence spectrophotometry; assay type: functional; in short: as §1
[6] = Induction of H2S generation assessed as Cmax at 150 uM incubated at 22 degC and pH 1.2 by fluorescence spectrophotometry; assay type: functional; in short: as §1
[7] = Induction of H2S generation assessed as half life at 150 uM incubated at 37 degC and pH 1.2 by fluorescence spectrophotometry; assay type: functional; in short: as §1
[8] = Toxicity in Wistar rat assessed as damaged glomeruli, marked gaps and swollen proximal convoluted tubules at 0.01 mmol/kg, ip administered for 14 days; assay type: organism-based; conditions: in vivo, 336 h, time 14 day
In short: (§3)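 Wistar rats (6/group) dosed ip daily for 14 days with compound in 10% DMSO; vehicle controls received 10% DMSO. Liver, kidney and spleen were fixed in 4% glutaraldehyde, sectioned, H-E stained and examined microscopically.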

[9] = Cytotoxicity against mouse RAW264.7 cells assessed as cell viability at 20 to 100 microM after 24 hrs by MTT assay; assay type: cell-based; conditions: dose 20-100 µM, read-out: Activity
In short: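 RAW264.7 macrophages in high-glucose DMEM with 10% heat-inactivated FBS, 37 °C, 5% CO2. LPS 1 µg/mL with or without compound (20 and 100 µM) for 24 h. Then MTT 4 h, formazan dissolved in DMSO, A570, expressed as % of control.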

HeLa = assay: Cytotoxicity in human HeLa cells assessed as growth inhibition incubated for 24 hrs by MTT assay; assay type: functional, cell-based; in short: as §2
[10] = Toxicity in zebra fish assessed as decrease in hatching rate at <=20 uM measured after 120 hpf by microscopic analysis relative control; design: species or system Danio rerio; scale not given: the % may be the effect or the level left; conditions: zebrafish, 5 µM
[11] = Induction of H2S generation assessed as Cmax Induction of H2S generation assessed as Cmax at 150 uM incubated at 37 degC and pH 8 by fluorescence spectrophotometry; assay type: functional; in short: as §1
[12] = Toxicity in Wistar rat assessed as effect on hemoglobin level at 0.01 mmol/kg, ip, administered daily for 14 days (reference value: 98 g/l); conditions: in vivo, 336 h, time 14 day
[13] = Induction of H2S generation assessed as half life at 150 uM incubated at 22 degC and pH 5 by fluorescence spectrophotometry; assay type: functional; in short: as §1
H9c2 [14] = assay: Cardioprotective activity against H2O2- induced toxicity in rat H9c2 cells assessed as increase in survival rate at 50 uM incubated for 8 hrs co-treated with 50 uM H2O2 measured after 24 hrs by MTT assay relative to control; assay type: functional
In short: (§4)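 H9c2 cardiomyocytes injured with H2O2 (50, 200 or 400 µM) for 8 h together with compound (10–100 µM). Survival rate measured against the H2O2 model group. Six independent experiments, mean ± sd.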

H9c2 [15] = assay: Cardioprotective activity against H2O2- induced toxicity in rat H9c2 cells assessed as increase in survival rate at 50 uM incubated for 8 hrs co-treated with 200 uM H2O2 measured after 24 hrs by MTT assay relative to control; assay type: functional; in short: as §4
[16] = Toxicity in zebra fish assessed as hatching rate at 0.5 uM measured after 120 hpf by microscopic analysis; design: species or system Danio rerio; conditions: zebrafish
[17] = Induction of H2S generation assessed as half life at 150 uM incubated at 37 degC and pH 8 by fluorescence spectrophotometry; assay type: functional; in short: as §1
[18] = Retention time of compound in serum by LC-MS analysis; assay type: physicochemical, cell-free
In short: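 Compound incubated in PBS pH 7.4 or in serum, sampled every 12 h over 36 h, and analysed by LC-MS for parent and product peaks.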

RAW264.7 = assay: Anti-inflammatory activity in mouse RAW264.7 cells assessed as inhibition of LPS-induced NO production preincubated for 4 hr followed by LPS addition and measured after 24 hrs relative to control; assay type: functional, cell-based; conditions: dose 100.0 µM, time 28.0 hrs
In short: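 RAW264.7 cells exposed to LPS 1 µg/mL with compound (20 and 100 µM) for 24 h. Nitrite in medium measured by Griess reagent, […], against a sodium nitrite standard curve (0–100 µM). Four parallel groups, mean ± SD.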

WI-38 = assay: Cytotoxicity in human W138 cells assessed as growth inhibition incubated for 24 hrs by MTT assay; assay type: cell-based; conditions: WI-38, 24 h; in short: as §2
[19] = Toxicity in Wistar rat assessed as large and inflamed nucleus in spleen at 0.01 mmol/kg, ip administered for 14 days; assay type: organism-based; conditions: in vivo, 336 h, time 14 day; in short: as §3
HT-29 = assay: Cytotoxicity in human HT-29 cells assessed as growth inhibition incubated for 24 hrs by MTT assay; assay type: functional, cell-based; conditions: HT-29, 24 h; in short: as §2
[20] = Cytotoxicity against rat H9C2 cells assessed as cell viability at 100 uM measured after 24 hrs by MTT assay; assay type: cell-based; conditions: read-out: Activity
[21] = Induction of H2S generation assessed as half life at 150 uM incubated at 37 degC and pH 7.4 by fluorescence spectrophotometry; assay type: functional; in short: as §1
[22] = Acute toxicity in juvenile zebrafish assessed as decrease in locomotor activity measured as swimming distance at 10 uM measured at 144 hpf; design: species or system Danio rerio; conditions: in vivo, dose […]
In short: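 Wild-type AB zebrafish bred at 28 °C on a 14 h/10 h light cycle; normally developing embryos were selected at 4 hpf. Total swimming distance of juveniles was recorded over 5 min under visible light. DMF (1:1000) was the vehicle control, n = 100, three independent experiments, mean ± SD.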

[23] = Toxicity in Wistar rat assessed as effect on RBC level at 0.01 mmol/kg, ip, administered daily for 14 days (reference value: […]); conditions: in vivo, 336 h, time 14 day
[24] = Induction of H2S generation assessed as Cmax at 150 uM incubated at 22 degC and pH 5 by fluorescence spectrophotometry; assay type: functional; in short: as §1

Structure (SMILES)	T1/2 [1] [min]	IC50 (A549) [µM]	Cmax [2] [µM]	Activity [3]	Activity (H9c2 [4])	T1/2 [5] [min]	Cmax [6] [µM]	T1/2 [7] [min]	Activity [8]	viability at 24 h [9] [%]	IC50 (HeLa) [µM]	Activity [10] [%]	Cmax [11] [µM]	Activity [12] [g/L]	T1/2 [13] [min]	Activity (H9c2 [14]) [%]	Activity (H9c2 [15]) [%]	Activity [16]	T1/2 [17] [min]	Retention_time [18] [min]	other results
S=P1(c2ccccc2)NCCCO1 (stereo not drawn)	35.1	886	35.8	3.23 10^9/L	Active	36.6	25	35.4	Toxic	70	826	50	35.1	190	34.1	17.1	13.9	Non-Toxic	34.9	9.647	Activity (RAW264.7): Dose-dependent effect; IC50 (WI-38): 720 µM; Activity [19]: Toxic; IC50 (HT-29): 1050 µM; viability at 24 h, 100 µM [20]: > 90%; T1/2 [21]: 35.7 min; Activity [22]: 257 mm; Activity [23]: 8.42 10^12/L; Cmax [24]: 24.9 µM
O=C([O-])[C@H](Cc1cc2ccccc2[nH]1)NP([O-])(=S)c1ccccc1.[Li+].[Li+] (stereo partly drawn)	8.54	433	124	4.01 10^9/L	Active	2.9	118	1.51	Toxic	70	712	50	124	168	3.53	25.5	30.1	Non-Toxic	7.85	8.06	Activity (RAW264.7): Dose-dependent effect; IC50 (WI-38): 724 µM; Activity [19]: Toxic; IC50 (HT-29): 742 µM; viability at 24 h, 100 µM [20]: > 90%; T1/2 [21]: 3.07 min; Activity [22]: 216 mm; Activity [23]: 5.98 10^12/L; Cmax [24]: 117 µM
